Test results: paper PMC3913000 (Nature chemical biology, 2013)
Entries after “also recorded” stand apart in the source; their conditions may differ.

Assays:
RBL cells = assay: Inhibition of allergen-induced RBL mast cell degranulation; assay type: cell-based, rat; settings: equimolar IgE^DNP and IgE^dansyl; 500 nM HtTA [dansyl2NF2]
IgE = settings: read-out: Kd for IgE (nucleotide-binding site ligand); cited from earlier work
IgE^dansyl = assay: Fluorescence quenching assay, hapten binding to IgE^dansyl; settings: dansyl-IgE^dansyl versus NF-IgE^DNP
In short: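 Monovalent hapten titrated into 10 nM IgE in PBS. Binding read as quenching of IgE tryptophan fluorescence at 335 nm, which occurs only when hapten and IgE are in proximity (<10 nm). Monovalent binding constants were derived from the quenching. At least triplicate.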

Compound	inhibition of HtTA [dansyl2NF2]-induced degranulation (RBL cells)	Kd (IgE)	difference in affinity between dansyl-IgE^dansyl and NF-IgE^DNP pairs (IgE^dansyl)
O=C(O)CCCc1c[nH]c2ccccc12 [IBA, indole-3-butyric acid]	did not inhibit degranulation; also recorded: no inhibition of mast cell degranulation was observed	4.5 ± 0.6 µM	
dansyl			760 fold
